From ChEMBL document CHEMBL3596093, “Synthesis and antimicrobial evaluation of 5-aryl-1,2,4-triazole-3-thione derivatives containing a rhodanine moiety” (2015)
Converted amounts (≈) assume the structure as drawn.

Experiments:
[1] = system: Streptococcus mutans; assay: Antibacterial activity against Streptococcus mutans 3065 after 24 hrs by two-fold serial dilution method; assay type: functional; details: Streptococcus mutans, 3065, 24 h
How it was run: (§1)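 Strains grown to mid-log phase in Mueller-Hinton broth, then diluted 1000-fold in the same broth to about 10^5 CFU/mL. Compounds were made up as DMSO stocks and two-fold serially diluted from a final top concentration of 64 µg/mL. Incubation was 37 °C for 24 h. Growth was read as absorbance at 630 nm on a microplate reader. MIC assays were run in triplicate.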

[2] = system: Streptococcus mutans; assay: Bactericidal activity against Streptococcus mutans 3065 after 24 hrs by agar plate method; assay type: functional; details: Streptococcus mutans, 3065, 24 h
How it was run: (§2)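 Samples of 5 µL from MIC wells with no visible growth were plated onto fresh Mueller-Hinton agar and incubated a further 24 h at 37 °C. MBC is the lowest concentration giving no visible colony growth on the agar. Assays were run in triplicate.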

[3] = system: Escherichia coli; assay: Antibacterial activity against Escherichia coli KCTC 1924 after 24 hrs by two-fold serial dilution method; assay type: functional; details: KCTC 1924, 24 h; how it was run: as §1
[4] = system: Staphylococcus aureus; assay: Bactericidal activity against Staphylococcus aureus KCTC 503 after 24 hrs by agar plate method; assay type: functional; details: KCTC 503, 24 h
How it was run: (§3)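 5 µL from each well without visible growth plated on fresh Mueller-Hinton agar, then 37 °C for a further 24 h. MBC is the lowest concentration giving no visible colonies. Run in triplicate.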

[5] = system: Staphylococcus aureus; assay: Antibacterial activity against quinolone-resistant Staphylococcus aureus CCARM 3505 after 24 hrs by two-fold serial dilution method; assay type: functional; details: CCARM 3505, 24 h
How it was run: (§4)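 Broth microdilution MIC. Bacteria grown to mid-log phase in Mueller-Hinton broth, diluted 1000-fold, about 10^5 CFU/mL. Compounds from DMSO stocks, two-fold serial dilution from a final 64 µg/mL. Incubation at 37 °C for 24 h. Growth read as absorbance at 630 nm on a microplate reader. Run in triplicate.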

[6] = system: Staphylococcus aureus; assay: Bactericidal activity against methicillin-resistant Staphylococcus aureus CCARM 3167 after 24 hrs by agar plate method; assay type: functional; details: CCARM 3167, 24 h; how it was run: as §3
[7] = system: Salmonella typhimurium; assay: Antibacterial activity against Salmonella typhimurium 2421 after 24 hrs by two-fold serial dilution method; assay type: functional, Salmonella enterica subsp. enterica serovar Typhimurium; details: Salmonella enterica, 2421, 24 h; how it was run: as §1
[8] = system: Staphylococcus aureus; assay: Bactericidal activity against quinolone-resistant Staphylococcus aureus CCARM 3519 after 24 hrs by agar plate method; assay type: functional; details: CCARM 3519, 24 h; how it was run: as §3
[9] = system: Escherichia coli; assay: Bactericidal activity against Escherichia coli KCTC 1924 after 24 hrs by agar plate method; assay type: functional; details: KCTC 1924, 24 h; how it was run: as §2
[10] = system: Candida albicans; assay: Antifungal activity against Candida albicans 7535 after 24 hrs by two-fold serial dilution method; assay type: functional; details: Candida albicans, 7535, 24 h
[11] = system: Staphylococcus aureus; assay: Bactericidal activity against Staphylococcus aureus RN4220 after 24 hrs by agar plate method; assay type: functional; details: RN4220, 24 h; how it was run: as §2
[12] = system: Staphylococcus aureus; assay: Antibacterial activity against quinolone-resistant Staphylococcus aureus CCARM 3519 after 24 hrs by two-fold serial dilution method; assay type: functional; details: CCARM 3519, 24 h; how it was run: as §4
[13] = system: Staphylococcus aureus; assay: Antibacterial activity against Staphylococcus aureus KCTC 503 after 24 hrs by two-fold serial dilution method; assay type: functional; details: KCTC 503, 24 h; how it was run: as §1
[14] = system: Staphylococcus aureus; assay: Antibacterial activity against Staphylococcus aureus KCTC 209 after 24 hrs by two-fold serial dilution method; assay type: functional; details: KCTC 209, 24 h; how it was run: as §1
[15] = system: Staphylococcus aureus; assay: Antibacterial activity against methicillin-resistant Staphylococcus aureus CCARM 3167 after 24 hrs by two-fold serial dilution method; assay type: functional; details: CCARM 3167, 24 h; how it was run: as §4
[16] = system: Pseudomonas aeruginosa; assay: Antibacterial activity against Pseudomonas aeruginosa 2742 after 24 hrs by two-fold serial dilution method; assay type: functional; details: Pseudomonas aeruginosa, 2742, 24 h; how it was run: as §1
[17] = system: Staphylococcus aureus; assay: Antibacterial activity against Staphylococcus aureus RN4220 after 24 hrs by two-fold serial dilution method; assay type: functional; details: RN4220, 24 h; how it was run: as §4
[18] = system: Staphylococcus aureus; assay: Bactericidal activity against methicillin-resistant Staphylococcus aureus CCARM 3506 after 24 hrs by agar plate method; assay type: functional; details: CCARM 3506, 24 h; how it was run: as §3
[19] = system: Pseudomonas aeruginosa; assay: Antibacterial activity against Pseudomonas aeruginosa 2004 after 24 hrs by two-fold serial dilution method; assay type: functional; details: Pseudomonas aeruginosa, 2004, 24 h; how it was run: as §1
[20] = system: Staphylococcus aureus; assay: Bactericidal activity against quinolone-resistant Staphylococcus aureus CCARM 3505 after 24 hrs by agar plate method; assay type: functional; details: CCARM 3505, 24 h; how it was run: as §3
[21] = system: Staphylococcus aureus; assay: Antibacterial activity against methicillin-resistant Staphylococcus aureus CCARM 3506 after 24 hrs by two-fold serial dilution method; assay type: functional; details: CCARM 3506, 24 h; how it was run: as §4
[22] = system: Staphylococcus aureus; assay: Bactericidal activity against Staphylococcus aureus KCTC 209 after 24 hrs by agar plate method; assay type: functional; details: KCTC 209, 24 h; how it was run: as §2
[23] = system: Escherichia coli; assay: Antibacterial activity against Escherichia coli CCARM 1356 after 24 hrs by two-fold serial dilution method; assay type: functional; details: CCARM 1356, 24 h; how it was run: as §1
[24] = system: Staphylococcus aureus; assay: Ratio of MBC to MIC for Staphylococcus aureus KCTC 503; assay type: functional
How it was run: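 The ratio divides MBC by MIC for the same strain. MIC comes from two-fold broth microdilution in Mueller-Hinton broth (about 10^5 CFU/mL, 37 °C, 24 h, absorbance at 630 nm). MBC comes from subculturing 5 µL from clear wells onto Mueller-Hinton agar for another 24 h at 37 °C, taken as the lowest concentration with no colonies.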

Structure (SMILES) | MIC [1] | MBC [2] | MIC [3] | MBC [4] | MIC [5] | MBC [6] | MIC [7] | MBC [8] | MIC [10] | MBC [11] | MIC [12] | MIC [13] | MIC [14] | MIC [15] | MIC [16] | MIC [17] | MBC [18] | MIC [19] | MBC [20] | MIC [21] | further results
O=C1NC(=S)S/C1=C\c1ccc(/C=N/n2c(-c3ccccc3Cl)n[nH]c2=S)cc1 | 16 µg/mL (≈ 34.9 µM) | > 128 µg/mL | 16 µg/mL (≈ 34.9 µM) | > 256 µg/mL | 16 µg/mL (≈ 34.9 µM) | > 128 µg/mL | > 128 µg/mL | > 128 µg/mL | > 64 µg/mL | > 256 µg/mL | 16 µg/mL (≈ 34.9 µM) | 16 µg/mL (≈ 34.9 µM) | 64 µg/mL (≈ 140 µM) | 16 µg/mL (≈ 34.9 µM) | > 128 µg/mL | 32 µg/mL (≈ 69.9 µM) | > 128 µg/mL | > 128 µg/mL | > 128 µg/mL | 16 µg/mL (≈ 34.9 µM) | MBC [9]: > 128 µg/mL; MBC [22]: > 256 µg/mL; MIC [23]: > 128 µg/mL
Cc1ccc(-c2n[nH]c(=S)n2/N=C/c2ccc(/C=C3\SC(=S)N([C@@H](Cc4ccccc4)C(=O)O)C3=O)cc2)cc1 | 64 µg/mL (≈ 109 µM) | > 256 µg/mL | > 128 µg/mL | 64 µg/mL (≈ 109 µM) | 16 µg/mL (≈ 27.3 µM) | 64 µg/mL (≈ 109 µM) | > 128 µg/mL | > 128 µg/mL | > 64 µg/mL | 8 µg/mL (≈ 13.7 µM) | 16 µg/mL (≈ 27.3 µM) | 64 µg/mL (≈ 109 µM) | > 64 µg/mL | 8 µg/mL (≈ 13.7 µM) | > 128 µg/mL | 8 µg/mL (≈ 13.7 µM) | 128 µg/mL (≈ 219 µM) | > 128 µg/mL | 128 µg/mL (≈ 219 µM) | 16 µg/mL (≈ 27.3 µM) | Ratio [24]: <=4; MIC [23]: > 128 µg/mL
O=C(O)[C@H](Cc1ccccc1)N1C(=O)/C(=C/c2ccc(/C=N/n3c(-c4ccc(Br)cc4)n[nH]c3=S)cc2)SC1=S | 16 µg/mL (≈ 24.6 µM) | 64 µg/mL (≈ 98.4 µM) | > 128 µg/mL | 32 µg/mL (≈ 49.2 µM) | 8 µg/mL (≈ 12.3 µM) | 32 µg/mL (≈ 49.2 µM) | > 128 µg/mL | 64 µg/mL (≈ 98.4 µM) | > 64 µg/mL | 64 µg/mL (≈ 98.4 µM) | 8 µg/mL (≈ 12.3 µM) | 8 µg/mL (≈ 12.3 µM) | > 64 µg/mL | 8 µg/mL (≈ 12.3 µM) | > 128 µg/mL | 8 µg/mL (≈ 12.3 µM) | 128 µg/mL (≈ 197 µM) | > 128 µg/mL | 32 µg/mL (≈ 49.2 µM) | 16 µg/mL (≈ 24.6 µM) | Ratio [24]: <=4; MIC [23]: > 128 µg/mL
O=C(O)[C@H](Cc1ccccc1)N1C(=O)/C(=C/c2ccc(/C=N/n3c(-c4ccc(F)cc4)n[nH]c3=S)cc2)SC1=S | 64 µg/mL (≈ 109 µM) | 256 µg/mL (≈ 434 µM) | > 128 µg/mL | 128 µg/mL (≈ 217 µM) | 16 µg/mL (≈ 27.1 µM) | 128 µg/mL (≈ 217 µM) | > 128 µg/mL | 128 µg/mL (≈ 217 µM) | > 64 µg/mL | 128 µg/mL (≈ 217 µM) | 16 µg/mL (≈ 27.1 µM) | 32 µg/mL (≈ 54.3 µM) | > 64 µg/mL | 16 µg/mL (≈ 27.1 µM) | > 128 µg/mL | 16 µg/mL (≈ 27.1 µM) | > 256 µg/mL | > 128 µg/mL | 128 µg/mL (≈ 217 µM) | 64 µg/mL (≈ 109 µM) | Ratio [24]: <=4; MIC [23]: > 128 µg/mL
